procasp3 activ: activators of human procaspase-3 D3A mutant, primary screen, biochemical, absorbance, PC-3 D3A mutant, single concentration; activation, % at 8.5 µM; actives 0.11% (n = 330,000); recombinant procaspase-3 D3A, Ac-DEVD-pNA absorbance 405 nm; AID 463141, 2010;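 active means activation above the mean of all tested compounds plus 3 SD, cut at about 21% in these data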
Target sequence (P42574 whole entry D9A/D28A/D175A): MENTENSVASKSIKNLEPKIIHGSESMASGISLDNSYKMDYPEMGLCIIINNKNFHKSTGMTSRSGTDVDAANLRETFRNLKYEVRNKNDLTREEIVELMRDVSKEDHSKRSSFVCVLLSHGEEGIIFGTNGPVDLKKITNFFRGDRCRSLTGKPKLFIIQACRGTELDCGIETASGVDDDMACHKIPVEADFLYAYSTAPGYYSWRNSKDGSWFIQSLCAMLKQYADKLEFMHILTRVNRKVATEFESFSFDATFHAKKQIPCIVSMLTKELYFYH
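Assay system: Procaspase-3 D3A mutant, all three cleavage aspartates alanine. Buffer or medium: Zinc-free HEPES saline buffer with Triton X-100. Times: 1 h compound preincubation, 2 h substrate hydrolysis at 25 °C. Measured by: 405 nm absorbance of p-nitroaniline, reads at 0 and 120 min. Read-out basis: percent activation relative to control range. Replicates: singlicate.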
CHT inh: inhibitors of human choline transporter CHT; actives 0.86% (n = 310,000); AID 488975, 2010; CHT-expressing cells, membrane potential dye, choline response; active compounds read low; High affinity choline transporter 1 (Homo sapiens), Q9GZV3; B-score at 10 µM;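 active means B-score over 3 SD under the library average, and starting fluorescence ratio not unusually high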;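 further: choline stimulus applied at its EC90 after an EC20 pre-addition; B-score computed on integrated fluorescence ratio after choline addition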
proCasp7 act: procaspase-7 activators, primary screen, counter-screen for procaspase-3 activator project, biochemical, absorbance, HTS, human; Caspase-7 (Homo sapiens), P55210; recombinant procaspase-7, Ac-DEVD-pNA absorbance 405 nm; D23A/D198A/D206A triple mutant, cannot self-cleave; scale: DMSO 0, 5 µM enzyme 100; activation, % at 8.5 µM; actives 0.093% (n = 330,000); AID 463210, 2010;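 active means percent activation above the screen-wide mean plus 3 SD, cut at about 25% in these data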
Target sequence (P55210 whole entry D23A/D198A/D206A): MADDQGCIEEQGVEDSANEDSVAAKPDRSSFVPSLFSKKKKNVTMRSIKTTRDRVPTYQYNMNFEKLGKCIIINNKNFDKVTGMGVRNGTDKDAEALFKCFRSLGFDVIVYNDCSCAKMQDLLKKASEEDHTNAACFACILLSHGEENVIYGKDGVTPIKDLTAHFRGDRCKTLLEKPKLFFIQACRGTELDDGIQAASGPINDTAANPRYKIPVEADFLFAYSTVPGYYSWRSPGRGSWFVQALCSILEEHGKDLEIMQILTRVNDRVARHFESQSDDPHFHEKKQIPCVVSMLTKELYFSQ
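Assay system: Uncleavable procaspase-7 mutant enzyme / Input: 2 µM procaspase-7 mutant as dispensed / Dosing: single nominal 8.5 µM compound dose, 0.8% DMSO final / Timing: 1 h enzyme–compound preincubation and 2 h substrate reaction, both 25 °C / Detection: p-Nitroaniline absorbance at 405 nm, read at 0 and 120 min / Replication: singlicate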
CHT allo act: CHT positive allosteric modulators, primary screen, cell-based, membrane potential dye, choline EC20; High affinity choline transporter 1 (Homo sapiens), Q9GZV3; CHT-expressing cells; active compounds read high; LV-AA mutant CHT in HEK293 cells; B-score at 10 µM; actives 0.49% (n = 310,000); AID 488977, 2010;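 active means initial fluorescence not abnormally high and integrated response B-score, plate-corrected, over 3 SD above library mean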
CHT inh conf: CHT inhibitors, confirmation, cell-based, membrane potential dye, duplicate. AID 493221, 2011. CHT activity remaining % of control (active compounds read low), % at 10 µM. shares compounds with CHT inh. actives 70% (n = 2,400). CHT-expressing cells, choline membrane potential dye; LV-to-AA substituted CHT, HEK293 cells;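 active means choline transporter activity left, mean of duplicates at 10 µM, below buffer-only control mean minus 3 SD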;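 further: depolarization triggered by choline at its EC90 following an EC20 pre-addition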
HEK293 CHT ctr: membrane potential effects in parental HEK293, counter-screen for CHT inhibitor project, cell-based, membrane potential dye; choline response; active = decrease or increase beyond buffer ±3SD; shares compounds with CHT inh; actives 4% (n = 2,400); membrane potential ratio readout (active if shifted either direction beyond buffer ±3SD; no single direction) at 10 µM;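 further: parental cells lack the transporter so any hit is non-specific; ratio is peak minus trough fluorescence over baseline after EC90 choline challenge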
Of the large screens only hits and unclear results are named; the others gave an inactive call (follow-up assays come after a bar, where shown). Only some compounds are listed: those with a hit (about 1.3% of all), similar ones and a draw of the others.

Cc1ccccc1C(=O)N=c1ccn(-c2nc3ccccc3nc2NS(=O)(=O)c2ccc(F)cc2)cc1	CHT inh -5.9 | CHT inh conf inactive | HEK293 CHT ctr inactive
CCc1ccccc1NC(=O)C1=CC(c2ccc(OC)c(OC)c2)=NS(=O)(=O)N1C	none
COc1ccc(-c2nc3ccc(C(=O)NCCCN4CCOCC4)cc3nc2-c2ccc(OC)cc2)cc1	CHT inh -5.1 | CHT inh conf 53% | HEK293 CHT ctr inactive
Cc1cccc2nc(=S)n(C(=O)c3ccco3)n12	none
c1cc(Nc2ncnc3sccc23)cc(-c2nnc3n2CCCCC3)c1	CHT inh -6 | CHT inh conf 57% | HEK293 CHT ctr inactive
CC(=O)c1ccc(Nc2nc(NCCO)nc(OC(C(F)(F)F)C(F)(F)F)n2)cc1	CHT inh -5.1 | CHT inh conf 66% | HEK293 CHT ctr inactive
Cc1cc2ncn(-c3ncnc4sc(C)c(C)c34)c2cc1C	none
CC(C)(C)NCC(O)c1cc(O)cc(O)c1 (stereo unspecified)	CHT inh -5.9 | CHT inh conf 45% | HEK293 CHT ctr inactive
CCCc1ccc(OCc2ccc(C(=O)NCc3cccnc3)o2)c(OC)c1	CHT inh -5.7 | CHT inh conf 68% | HEK293 CHT ctr inactive
COc1cc2c(cc1OC)C(/C(C#N)=N\O)=NC(C)(C)C2	none
O=C(CSc1nccn1-c1ccc(F)cc1)NCc1ccc(F)cc1	CHT inh -5.3 | CHT inh conf 53% | HEK293 CHT ctr inactive
Clc1c(-c2nnc3n2CCC3)sc2ccccc12	none
CC(C)(C)OC(=O)NCCc1nnc(SCC(N)=O)o1	none
COc1ccccc1CC(Cc1nc2ccccc2[nH]1)c1nc2ccccc2[nH]1 (stereo unspecified)	CHT inh -8.6 | CHT inh conf 36% | HEK293 CHT ctr inactive
Cc1ccc(C(=O)NCC(=O)NCCCc2ccccc2)cc1	CHT inh -5 | CHT inh conf 57% | HEK293 CHT ctr inactive
C=CCNc1nc(SC)nc2ccsc12	CHT inh -11 | CHT inh conf 3.0% | HEK293 CHT ctr inactive
CCCCCNc1nc(N2CCCC2)c2c(c1C#N)CCN(C)C2	none
O=[N+]([O-])c1cccc(-c2ncc3ccccn23)c1	none
COc1ccc(/C=N/NC(=O)C(N)=O)c(OC)c1OC	none
O=C(NC1CC(=O)N(c2ccc3c(c2)OCCO3)C1)N1CCCCC1 (stereo unspecified)	none
CCCCNC(=O)CCc1nc2cccnc2n1Cc1ccccc1	none
O=C(NCc1cccnc1)C1CC(c2ccccc2Cl)=NO1 (stereo unspecified)	none
CCCCN(CCCC)CCCNC(=O)C12CN(Cc3ccccc3)CC1C(c1cccc([N+](=O)[O-])c1)=NO2 (stereo unspecified)	CHT inh -11 | CHT inh conf 15% | HEK293 CHT ctr inactive
O=c1c2ccccc2nc2ccc(NCc3ccco3)nn12	none
CCN(Cc1ccncc1)C(=O)c1ccc(Br)o1	none
CCOC(=O)c1ccc2c(c1)n(CCO)c(C)[n+]2CC	none
CN(C)CCOC(=O)Cc1ccc(Cl)cc1	CHT inh -10 | CHT inh conf 63% | HEK293 CHT ctr inactive
c1ccc(-c2csc(NC3=NCCCCC3)n2)cc1	CHT inh -7.1 | CHT inh conf inactive | HEK293 CHT ctr inactive
CCCn1nc2cc(C(=O)NCc3ccc(C)cc3)ccc2c1OCC	CHT inh -5.6 | CHT inh conf 56% | HEK293 CHT ctr inactive
Cc1cccc(COc2ccc(/C=C3/C(=O)N(C)C(=S)N3C)cc2)c1	none
C=Cn1cc[n+](CC(=O)c2ccc(Cl)c(Cl)c2)c1	CHT inh -7.2 | CHT inh conf 48% | HEK293 CHT ctr inactive
COc1cccc(OCc2cc(C(=O)N3CCNC(=O)C3Cc3ccccc3)no2)c1 (stereo unspecified)	none
O=C(Nc1ccc(F)c(Cl)c1)c1cccnc1	CHT inh -6.1 | CHT inh conf inactive | HEK293 CHT ctr inactive
O=C(NCC(c1ccco1)N1CCc2ccccc21)c1c(F)cccc1F (stereo unspecified)	none
CCCn1c(=O)c(C(=O)NCc2ccccn2)c(O)c2ccccc21	CHT inh -5.7 | CHT inh conf inactive | HEK293 CHT ctr inactive
Nc1ccc(C(=O)N/N=C\C=C\c2cccc([N+](=O)[O-])c2)cc1	none
O=C(c1nn(-c2ccccc2)c(=O)c2ccccc12)N1CCN(c2ccccn2)CC1	CHT inh -6 | CHT inh conf inactive | HEK293 CHT ctr inactive
O=[N+]([O-])c1cccc(S(=O)(=O)NCC2CC3CCC2C3)c1 (stereo unspecified)	none
CCCc1cc(=O)[nH]c(SCC(=O)c2cc(C)n(CC(F)(F)F)c2C)n1	CHT inh -6.3 | CHT inh conf inactive | HEK293 CHT ctr inactive
CNC(=S)Nc1cc(C)ccc1OC(F)F	none
Cc1ccc(NC(=O)COC(=O)C2CSC3(C)CCC(=O)N23)cc1S(=O)(=O)N1CCOCC1 (stereo unspecified)	CHT inh -7.3 | CHT inh conf inactive | HEK293 CHT ctr inactive
COc1ccc2c(Cl)c(-c3nnc4n3CCCCC4)sc2c1	CHT inh -6.2 | CHT inh conf inactive | HEK293 CHT ctr inactive
CC[C@@H]1C/C=C\Cc2ccccc2[C@H](C(=O)C[C@H](O)CC(C)=O)OC1=O	none (no result: CHT inh, CHT allo act)
CCN1CCN(CCNC(=O)c2ccc3nc(-c4cccc(C)c4)c(-c4cccc(C)c4)nc3c2)CC1	CHT inh -8.7 | CHT inh conf 36% | HEK293 CHT ctr inactive
Cc1cc(C)c(NC(=O)COC(=O)c2cccc3c2C(=O)c2ccccc2C3=O)c(C)c1	CHT inh -5.1 | CHT inh conf inactive | HEK293 CHT ctr inactive
C=CCN(CC=C)S(=O)(=O)c1ccc2nc(NC(=O)C(C)C)sc2c1	CHT inh -7.3 | CHT inh conf 43% | HEK293 CHT ctr inactive
